Data set [1] concerns the target T1, Sodium channel protein type 9 subunit alpha (Homo sapiens, UniProt Q15858). The data set is described as follows: Inhibition of human Nav1.7 sodium channel expressed in HEK293 cells by FRET assay. The format is cell-based. The essentials:
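HEK-293 cells stably expressing hNav1.7 were used in a functional membrane-potential assay. Channel block was read as FRET between two membrane-associated dyes; the value is reported as IC50.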
Target sequence in this assay (Q15858 whole entry): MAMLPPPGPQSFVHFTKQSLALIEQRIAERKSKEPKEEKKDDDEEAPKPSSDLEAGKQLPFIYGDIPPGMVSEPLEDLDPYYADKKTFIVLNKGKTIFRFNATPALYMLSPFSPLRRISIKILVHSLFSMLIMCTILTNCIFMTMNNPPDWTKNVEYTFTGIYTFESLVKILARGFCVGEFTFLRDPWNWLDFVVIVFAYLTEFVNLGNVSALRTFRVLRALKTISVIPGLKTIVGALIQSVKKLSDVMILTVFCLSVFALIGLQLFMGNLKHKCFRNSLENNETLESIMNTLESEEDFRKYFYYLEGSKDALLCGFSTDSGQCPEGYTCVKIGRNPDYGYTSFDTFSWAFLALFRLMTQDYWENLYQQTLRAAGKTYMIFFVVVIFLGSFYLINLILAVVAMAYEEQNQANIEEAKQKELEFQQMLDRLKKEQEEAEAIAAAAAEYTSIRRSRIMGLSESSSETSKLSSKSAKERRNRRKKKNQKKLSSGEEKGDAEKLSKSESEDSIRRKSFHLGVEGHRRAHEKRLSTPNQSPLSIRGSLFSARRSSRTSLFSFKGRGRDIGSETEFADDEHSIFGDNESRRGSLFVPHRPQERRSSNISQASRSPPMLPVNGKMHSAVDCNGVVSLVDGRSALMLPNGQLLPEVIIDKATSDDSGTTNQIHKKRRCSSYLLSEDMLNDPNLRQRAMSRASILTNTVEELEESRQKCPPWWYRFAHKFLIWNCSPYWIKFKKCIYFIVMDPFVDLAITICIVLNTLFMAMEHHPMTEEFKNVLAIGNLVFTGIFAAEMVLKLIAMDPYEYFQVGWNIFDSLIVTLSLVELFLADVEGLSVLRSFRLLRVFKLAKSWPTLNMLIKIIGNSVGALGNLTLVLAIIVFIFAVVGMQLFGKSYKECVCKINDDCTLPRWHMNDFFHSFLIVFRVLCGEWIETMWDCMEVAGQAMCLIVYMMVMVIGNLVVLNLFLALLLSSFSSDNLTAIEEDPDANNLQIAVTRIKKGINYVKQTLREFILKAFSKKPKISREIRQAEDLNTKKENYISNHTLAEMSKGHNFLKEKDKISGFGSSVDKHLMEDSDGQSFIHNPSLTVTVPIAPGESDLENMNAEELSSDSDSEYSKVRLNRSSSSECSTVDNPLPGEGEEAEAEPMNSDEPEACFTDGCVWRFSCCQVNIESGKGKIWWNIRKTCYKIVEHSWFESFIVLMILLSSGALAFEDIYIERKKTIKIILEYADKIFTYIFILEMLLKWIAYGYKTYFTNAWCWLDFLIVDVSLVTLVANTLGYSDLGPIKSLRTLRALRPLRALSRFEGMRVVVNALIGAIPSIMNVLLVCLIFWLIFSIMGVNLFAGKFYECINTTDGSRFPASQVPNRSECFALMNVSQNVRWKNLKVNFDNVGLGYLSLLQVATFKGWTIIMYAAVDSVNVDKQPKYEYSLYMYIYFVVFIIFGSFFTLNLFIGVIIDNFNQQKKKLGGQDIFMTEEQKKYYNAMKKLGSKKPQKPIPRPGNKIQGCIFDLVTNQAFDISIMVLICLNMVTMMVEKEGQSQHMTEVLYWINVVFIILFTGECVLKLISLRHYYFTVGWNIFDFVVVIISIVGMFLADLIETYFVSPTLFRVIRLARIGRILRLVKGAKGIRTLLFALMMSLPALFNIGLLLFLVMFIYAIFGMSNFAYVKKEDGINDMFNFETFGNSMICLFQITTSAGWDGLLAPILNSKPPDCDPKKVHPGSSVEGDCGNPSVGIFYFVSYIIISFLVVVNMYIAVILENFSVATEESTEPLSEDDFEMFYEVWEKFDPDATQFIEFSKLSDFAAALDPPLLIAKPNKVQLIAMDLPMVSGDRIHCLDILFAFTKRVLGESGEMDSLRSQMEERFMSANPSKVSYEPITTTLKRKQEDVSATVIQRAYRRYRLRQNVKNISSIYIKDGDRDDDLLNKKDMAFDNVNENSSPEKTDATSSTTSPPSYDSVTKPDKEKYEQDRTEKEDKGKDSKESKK

In data set [2] the test system is hERG (Potassium voltage-gated channel subfamily H member 2, Homo sapiens). The data set is described as follows: Displacement of [35S]MK-0499 from human hERG potassium channel at 1 uM. (In a radioligand displacement assay an active substance lowers the binding of a labelled ligand.)
For data set [3] the test system is unchanged. The data set is described as follows: Displacement of [35S]MK-0499 from human hERG potassium channel at 10 uM.
Data set [4] in a line: Oral bioavailability in Sprague-Dawley rat at 3.0 mg/kg. In kind it is ADME, organism-based. Particulars: in vivo. The essentials: (§1)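 Fasted male Sprague–Dawley rats (n = 3 per route) received 1.0 mg/kg iv through a femoral vein cannula or 3.0 mg/kg po by gavage. Compound was formulated at 1.5 mg/mL in PEG300/water or DMSO/PEG300/water. Serial blood sampled at 5 min (iv only), 15 and 30 min, and 1, 2, 4, 6, 8 h. Plasma was acetonitrile-precipitated and measured by LC–MS/MS.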

Data set [5] is described as follows: Clearance in Sprague-Dawley rat at 1.0 mg/kg, iv. The format is ADME, organism-based. Also noted: dose 1 mg/kg, route intravenous. Particulars: in vivo. The essentials: as §1
The nature of data set [6]: Half life in Sprague-Dawley rat at 1.0 mg/kg, iv. In kind it is ADME, organism-based. The arrangement: dose 1 mg/kg, route intravenous. Conditions: in vivo. The essentials:
as §1

Another data set concerns Mus musculus. The data set is described as follows: Anticonvulsant activity in C57BL6J mouse assessed as prevention of shock-induced tonic-clonic seizures at 3 mg/kg, po after 30 mins. Conditions: for ED50: 0.5 h. In kind it is functional. In a few lines:
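Male C57BL6J mice, 14 weeks old. Dosed 3 mg/kg by gavage in 5% EtOH + 10% Tween 80 + 85% water, sonicated, 2 mL/kg. Maximal electroshock via auricular electrodes 30 min post-dose: 100 Hz, 0.7 ms pulse width, 0.5 s duration, 18 mA. Read-out was protection from tonic–clonic seizures; n = 10.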

Data set [7] deals with T1, Sodium channel protein type 9 subunit alpha. The data set is described as follows: Inhibition of human Nav1.7 sodium channel expressed in HEK293 cells at a membrane potential of -70 mV by whole cell voltage clamp technique. In kind it is cell-based. In a few lines: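 Whole-cell voltage clamp on HEK-293 cells stably expressing hNav1.7. Peak current evoked by 20 ms depolarizations from −70 mV. Bath: 40 mM NaCl, 120 mM NMDG–Cl, 1 mM KCl, 2.7 mM CaCl2, 0.5 mM MgCl2, 10 mM NMDG–Hepes, pH 7.4. Pipette: Cs–methanesulfonate/CsCl/CsF/BAPTA-based, pH 7.4. Junction potentials (<4 mV) were not corrected.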
Target sequence in this assay (Q15858 whole entry): as above

For data set [8] the target is unchanged. Particulars: HEK293, 1 uM.
Target sequence in this assay (Q15858 whole entry, looked up): as the sequence (Q15858 whole entry) above
Data set [9] has the same target. Conditions: HEK293.
Target sequence in this assay (Q15858 whole entry, looked up): as the sequence (Q15858 whole entry) above
A short description of data set [10]: Cmax in Sprague-Dawley rat at 3.0 mg/kg, po. Conditions: in vivo.

What is called IC50 is the concentration that gives 50% inhibition. The term inhibition denotes the relative decrease from the control value, in per cent. Read a high inhibition as a strong effect. In general, bioavailability refers to dose-corrected exposure relative to a reference, in per cent. A lower bioavailability goes with poor availability. As a reminder, the clearance is the volume of plasma or blood freed of the substance per unit of time. Low values mean a low capacity for elimination, high ones a high capacity for elimination. The term half-life denotes the time needed for the level to fall by half in the phase considered. High values mean slow decline, low ones rapid decline. The Ki is the dissociation constant of the complex between target and ligand, obtained from inhibition or displacement. Lower therefore signals a stronger hold on the target. The Cmax is the highest concentration seen after dosing. A word on the ED50: it is the dose that gives a 50% effect, or the effect in half of the subjects.

SMILES strings stand for the structures. Active and inactive are the calls of the source.

`CC(C)N1C(=O)[C@H](NC(=O)[C@@H](Cc2ccccc2F)NC(=O)OC(C)(C)C)CN(CC2CC2)c2ccccc21` (stereo in doubt; 22) [listing 1 of 2 here] returned an IC50 in data set [1] of 102 nM. In other words, the sub-micromolar range.

For the compound `CN1C(=O)[C@H](NC(=O)[C@@H](Cc2ccccc2F)NC(=O)OC(C)(C)C)CN(CC2CC2)c2ccccc21`, inhibition in [1] was half-maximal at 49 nM (IC50).

In data set [1], `CN1C[C@@H](NC(=O)[C@@H](Cc2ccccc2F)NC(=O)OC(C)(C)C)C(=O)N(C)c2ccccc21` had an IC50 of 142 nM. The inhibition in [2] turned out to be 0%; in data set [3] it was 7%.

In [1], `CC(C)(C)OC(=O)N[C@H](Cc1ccc(F)cc1)C(=O)N[C@@H]1CN(CC2CC2)c2ccccc2N(CC(F)(F)F)C1=O` showed an IC50 of 219 nM. In other words, the sub-micromolar range.

In data set [1], `CC(C)(C)OC(=O)N[C@H](Cc1ccccc1F)C(=O)N[C@@H]1CN(CC2CC2)c2ccccc2N(CC(F)(F)F)C1=O` showed an IC50 of 101 nM. Moreover, the values for the inhibition in data set [2] and in data set [3] were 7% and 20%, respectively.

In data set [1], `CN1C(=O)[C@H](NC(=O)[C@@H](Cc2ccccc2F)NC(=O)OC(C)(C)C)CN(CC(F)(F)F)c2ccccc21` displayed an IC50 of 47 nM. In addition, the inhibition in data set [2] came out at 36%; in data set [3] it was 62%.

In turn, `CC(C)(C)OC(=O)N[C@H](Cc1ccccc1)C(=O)N[C@@H]1CN(CC2CC2)c2ccccc2N(CC(F)(F)F)C1=O` registered an IC50 in data set [1] of 30 nM. In addition, the bioavailability in data set [4] stood at 5%. This compound also displayed a clearance in data set [5] of 48 mL/min/kg. Further, the half-life in [6] is 3.1 h. The result in the data set with Mus musculus was Active. In [7], this compound showed a half-maximal inhibitory concentration (IC50) of 1.54 nM and a Ki of 0.63 nM. This compound also showed an inhibition in data set [8] of less than 10%. The compound further had a Kr in data set [9] greater than 5 µM. This compound had a Cmax in [10] of 30 nM.

`CN1C(=O)[C@H](NC(=O)[C@@H](Cc2ccccc2F)NC(=O)OC(C)(C)C)CN(CC2CCCCC2)c2ccccc21` displayed an IC50 in [1] of 188 nM. In addition, the values for the inhibition in data set [2] and in [3] were 17% and 43%, respectively.

With `CC(C)N1C(=O)[C@H](NC(=O)[C@@H](Cc2c(F)cccc2F)NC(=O)OC(C)(C)C)CN(CC2CC2)c2ccccc21`, 97 nM corresponded to half-maximal inhibition in data set [1] (IC50). The compound further displayed an inhibition in data set [3] of 25%.

As to `CC(C)N1C(=O)[C@H](NC(=O)[C@@H](Cc2ccc(F)cc2)NC(=O)OC(C)(C)C)CN(CC2CC2)c2ccccc21`, in data set [1], 196 nM corresponded to half-maximal inhibition (IC50).

In turn, `CN1C(=O)[C@H](NC(=O)[C@@H](Cc2ccccc2F)NC(=O)OC(C)(C)C)CNc2ccccc21` had an IC50 in [1] of 409 nM. Also, the inhibition in data set [2] is 0%; in data set [3] it was 25%.

In turn, `CN1C(=O)[C@H](NC(=O)[C@@H](Cc2ccccc2F)NC(=O)OC(C)(C)C)CN(CC2CCC2)c2ccccc21` came in with an IC50 in data set [1] of 81 nM. Further, the inhibition was determined as 20% in data set [2] and 65% in data set [3].

Compound `CC(C)(C)OC(=O)N[C@H](Cc1ccccc1C(F)(F)F)C(=O)N[C@@H]1CN(CC2CC2)c2ccccc2N(CC(F)(F)F)C1=O` yielded an IC50 in data set [1] of 131 nM. The bioavailability in data set [4] was 10%. The same compound had a clearance in [5] of 51 mL/min/kg. In data set [6], this compound gave a half-life of 2.4 h. In addition, in data set [10], the Cmax was 60 nM. The compound also came in with an inhibition in data set [3] of 11%.

The compound `CC(C)N1C(=O)[C@H](NC(=O)[C@@H](Cc2ccccc2F)NC(=O)OC(C)(C)C)CN(CC2CC2)c2ccccc21` (stereo in doubt; 22) [listing 2 of 2 here] displayed an inhibition in [3] of 32%.

For `CC(C)(C)OC(=O)N[C@H](Cc1ccccc1OC(F)(F)F)C(=O)N[C@@H]1CN(CC2CC2)c2ccccc2N(CC(F)(F)F)C1=O`, the IC50 in data set [1] was 73 nM. That is a double-digit nanomolar value.

Take `Nc1nnc(-c2cccc(Cl)c2Cl)c(N)n1` [LAMOTRIGINE]: the ED50 in the data set on Mus musculus is 2.2 mg/kg.

For `CC(C)N1C(=O)[C@H](NC(=O)[C@@H](Cc2ccccc2C(F)(F)F)NC(=O)OC(C)(C)C)CN(CC2CC2)c2ccccc21`, it took 149 nM to reach half-maximal inhibition in data set [1] (IC50). For the same compound, the bioavailability in data set [4] worked out at 9%. The compound also returned a clearance in data set [5] of 23 mL/min/kg. Also, in data set [6], the half-life is 2.5 h. This compound registered a Cmax in [10] of 150 nM.

For the compound `CC(C)N1C(=O)[C@H](NC(=O)[C@@H](Cc2ccccc2F)NC(=O)OC(C)(C)C)CN(CC2CC2)c2ccccc21` (stereo in doubt; 14) [listing 1 of 2 here], the inhibition in [2] amounted to 7%; in data set [3] it was 33%.

On to `CN1C(=O)[C@H](NC(=O)[C@@H](Cc2ccccc2F)NC(=O)OC(C)(C)C)CN(Cc2ccccc2)c2ccccc21`, for which, in data set [1], half-maximal inhibition (IC50) was put at 25 nM. Besides, the inhibition was 14% in data set [2] and 84% in data set [3].

Compound `CC(C)(C)OC(=O)N[C@H](Cc1cc(C(F)(F)F)ccc1C(F)(F)F)C(=O)N[C@@H]1CN(CC2CC2)c2ccccc2N(CC(F)(F)F)C1=O` displayed an IC50 in data set [1] of 120 nM. In data set [3], this compound showed an inhibition of 6%.

Turning to `NC(=O)N1c2ccccc2C=Cc2ccccc21` [CARBAMAZEPINE], the ED50 in the data set with Mus musculus came out at 3.4 mg/kg.

For the compound `CC(C)N1C(=O)[C@H](NC(=O)[C@@H](Cc2ccccc2)NC(=O)OC(C)(C)C)CN(CC2CC2)c2ccccc21`, the IC50 in [1] came out at 52 nM. In data set [3], this compound yielded an inhibition of 42%.

For `CC(C)N1C(=O)[C@H](NC(=O)[C@@H](Cc2ccccc2OC(F)(F)F)NC(=O)OC(C)(C)C)CN(CC2CC2)c2ccccc21`, in data set [1], 75 nM corresponded to half-maximal inhibition (IC50). The compound also showed a bioavailability in data set [4] of 4%. The clearance in data set [5] worked out at 30 mL/min/kg. For the same compound, in [6], the half-life was 2.4 h. This compound also gave a Cmax in data set [10] of 40 nM. Further, in data set [3], the inhibition was determined as 35%.

`CC(C)(C)OC(=O)N[C@H](Cc1cccc(F)c1)C(=O)N[C@@H]1CN(CC2CC2)c2ccccc2N(CC(F)(F)F)C1=O` came in with an IC50 in data set [1] of 142 nM. Also, the inhibition in data set [3] is 17%.

`CC(C)N1C(=O)[C@H](NC(=O)[C@@H](Cc2ccccc2F)NC(=O)OC(C)(C)C)CN(CC2CC2)c2ccccc21` (stereo in doubt; 14) [listing 2 of 2 here] showed an IC50 in data set [1] (hek293) of 102 nM.

Regarding `CC(C)N1C(=O)[C@H](NC(=O)[C@@H](Cc2cccc(F)c2)NC(=O)OC(C)(C)C)CN(CC2CC2)c2ccccc21`, in [1], the IC50 was 96 nM. In data set [3], this compound registered an inhibition of 17%.

The values are drawn from ChEMBL document CHEMBL1141526, “3-Amino-1,5-benzodiazepinones: potent, state-dependent sodium channel blockers with anti-epileptic activity” (Bioorg Med Chem Lett, 2008).
